EPA's CvTdb concentration-time database

Key:
Mouse [1] = assay: concentration in plasma after dosing; conditions: 2 h; dosed: 2-Hydroxy-4-methoxybenzophenone; 50 mg/kg; iv; Male; B6C3F1
Mouse [2] = assay: concentration in plasma after dosing; conditions: 10 min; dosed: 2-Hydroxy-4-methoxybenzophenone; 500 mg/kg; oral; Female; B6C3F1
Mouse [3] = assay: concentration in plasma after dosing; conditions: 10 min; dosed: 2-Hydroxy-4-methoxybenzophenone; 250 mg/kg; oral; Female; B6C3F1
Rat [4] = assay: concentration in plasma after dosing; conditions: 0.5 h; dosed: alpha-Thujone; 25 mg/kg; oral; Female; Harlan Sprague Dawley
Rat [5] = assay: concentration in brain after dosing; conditions: 10 min; dosed: alpha-Thujone; 50 mg/kg; oral; Female; Harlan Sprague Dawley
Rat [6] = assay: concentration in brain after dosing; conditions: 2 h; dosed: 76231-76-0; 3.0 mg/kg; iv; Female; F344
Rat [7] = assay: concentration in plasma after dosing; conditions: 6 h; dosed: alpha-Thujone; 25 mg/kg; oral; Male; Harlan Sprague Dawley
human = assay: concentration in blood after dosing; negative times count back from the end of exposure; conditions: dosed: trichloroethylene, inhalation
How it was run: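 Concentration-versus-time or amount-versus-time points were compiled from published in vivo toxicokinetic studies and from two structured collections. The studies were found by PubMed searching, classifier screening and manual review. Points were mostly digitised from plot screenshots with WebPlotDigitizer, otherwise copied from tables, and kept in the reported units. Dose, route, subject details and medium were curated by hand from each paper, and sampling and analytical methods follow each source and were often unreported.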

Rat [8] = assay: concentration in plasma after dosing; conditions: dosed: Perfluorohexane-1-sulphonic acid – potassium salt, 4 mg/kg, oral, Male, F344
Rat [9] = assay: concentration in brain after dosing; conditions: 24 h; dosed: Perfluorohexane-1-sulphonic acid – potassium salt; 16 mg/kg; oral; Female; F344
Rat [10] = assay: concentration in kidney after dosing; conditions: 3 h; dosed: Perfluorohexane-1-sulphonic acid – potassium salt; 16 mg/kg; oral; Female; F344
Rat [11] = assay: concentration in brain after dosing; conditions: 6 h; dosed: Perfluorohexane-1-sulphonic acid – potassium salt; 16 mg/kg; oral; Female; Harlan Sprague Dawley
Rat [12] = assay: concentration in kidney after dosing; conditions: 6 h; dosed: Perfluorohexane-1-sulphonic acid – potassium salt; 16 mg/kg; oral; Female; F344
Rat [13] = assay: concentration in brain after dosing; conditions: 3 h; dosed: Perfluorohexane-1-sulphonic acid – potassium salt; 16 mg/kg; oral; Female; Harlan Sprague Dawley
Rat [14] = assay: concentration in plasma after dosing; conditions: dosed: Perfluorohexane-1-sulphonic acid – potassium salt, 4 mg/kg, oral, Male, F344; remark: listed apart in the source
Rat [15] = assay: concentration in liver after dosing; conditions: 192 h; dosed: Perfluorohexane-1-sulphonic acid – potassium salt; 16 mg/kg; oral; Female; F344
Rat [16] = assay: concentration in plasma after dosing; conditions: 20 min; dosed: Pyridine; 10 mg/kg; oral; Female; Harlan Sprague-Dawley
Rat [17] = assay: concentration in plasma after dosing; conditions: 2 h; dosed: Pyridine; 25 mg/kg; oral; Female; Harlan Sprague-Dawley
Rat [18] = assay: concentration in plasma after dosing; conditions: dosed: Methyleugenol, 37 mg/kg, iv, Female, F344
Rat [19] = assay: concentration in plasma after dosing; conditions: dosed: Methyleugenol, 37 mg/kg, oral, Female, F344/N
Rat [20] = assay: concentration in plasma after dosing; conditions: dosed: Methyleugenol, 37 mg/kg, iv, Male, F344
Rat [21] = assay: concentration in plasma after dosing; conditions: dosed: Methyleugenol, 37 mg/kg, iv, Female, F344; remark: listed apart in the source
Mouse [22] = assay: concentration in plasma after dosing; conditions: dosed: 2,4-Dichlorophenoxyacetic acid, 2.0 mg/kg, oral, Male, B6C3F1
Mouse [23] = assay: concentration in plasma after dosing; conditions: dosed: 2,4-Dichlorophenoxyacetic acid, 1.0 mg/kg, oral, Male, B6C3F1
Rat [24] = assay: concentration in plasma after dosing; conditions: 0.25 h; dosed: Primidone; 30 mg/kg; oral; Male; F344
Rat [25] = assay: concentration in plasma after dosing; conditions: 1.5 h; dosed: Primidone; 80 mg/kg; oral; Male; F344

O=C(c1ccccc1)c1ccc(O)cc1O [2,4-Dihydroxybenzophenone]
Conditions | concentration in plasma [ng/mL]
Mouse [1] | 266
Mouse [2] | 4250
Mouse [3] | 1290

CC(C)[C@]12CC(=O)[C@H](C)[C@H]1C2 [alpha-Thujone]
Conditions | concentration in brain [ng/g] | concentration in plasma [ng/mL]
Rat [4] | – | 305
Rat [5] | 1800 | –
Rat [6] | 19.3 | –
Rat [7] | – | 42.9

OCC(Cl)(Cl)Cl [trichloroethanol (free)]
human, 100 ppm, duration: 4 hr, person
Conditions | concentration in blood [ng/mL]
0.2566 h | 2040
0.515 h | 2000
1.032 h | 1910
1.986 h | 1740
3.954 h | 1400
5.921 h | 1180
7.947 h | 1070
9.954 h | 944
11.96 h | 896
13.99 h | 727
15.97 h | 577
18 h | 459

human, 100 ppm, duration: 4 hr, person, during exposure
Conditions | concentration in blood [ng/mL]
-5 s | 2030
-3.524 h | 172
-2.99 h | 481
-2.021 h | 1060
-0.9915 h | 1570

O=S(=O)([O-])C(F)(F)C(F)(F)C(F)(F)C(F)(F)C(F)(F)C(F)(F)F.[K+] [Perfluorohexane-1-sulphonic acid – potassium salt]
concentration in plasma [ng/mL]
Conditions | 0.25 h | 6 h | 12 h | 192 h | 528 h
Rat [8] | – | 28700 | – | 19100 | –
Rat [14] | 5490 | – | 31800 | – | 8940

Conditions | concentration in brain [ng/g] | concentration in kidney [ng/g] | concentration in liver [ng/g]
Rat [9] | 1760 | – | –
Rat [10] | – | 29100 | –
Rat [11] | 1090 | – | –
Rat [12] | – | 36400 | –
Rat [13] | 1340 | – | –
Rat [15] | – | – | 40300

c1ccncc1 [Pyridine]
Conditions | concentration in plasma [ng/mL]
Rat [16] | 2070
Rat [17] | 17100

C=CCc1ccc(OC)c(OC)c1 [Methyleugenol]
Conditions | concentration in plasma [ng/mL]
Rat [18], 0.25 h | 9760
Rat [18], 1.5 h | 576
Rat [19], 6 h | 8.85
Rat [19], 10 min | 254
Rat [20], 0.25 h | 8180
Rat [20], 1.5 h | 878
Rat [21], 0.5 h | 1520
Rat [21], 0.75 h | 768

O=C(O)COc1ccc(Cl)cc1Cl [2,4-Dichlorophenoxyacetic acid]
concentration in plasma [ng/mL]
Conditions | 0.25 h | 0.5 h | 2 h | 2.5 min | 3 h | 4 h | 5 min | 10 h | 10 min
Mouse [22] | 6770 | 6600 | 2620 | 6530 | 483 | – | 7270 | – | 7510
Mouse [23] | 1400 | 1920 | 531 | 1660 | 476 | 200 | 3440 | 734 | 2340

OCC(Cl)(Cl)Cl [trichloroethanol]
concentration in blood [mg/kg], human, duration: 2 hr - 20 min
Conditions | 0 h | 0.5 h | 1 h | 1.5 h | 2 h | 21 h
1348 mg | 2.8 | 2.7 | 2.6 | 2.5 | 2.4 | 0.8
1681 mg | 3 | 3.3 | 3.3 | 3.2 | 3.1 | 1
3907 mg | 3.9 | 4.5 | 4.2 | 4.4 | 4.4 | 1.6

human
Conditions | concentration in blood
-1.833 h, 1348 mg, duration: 2 hr - 20 min, during exposure | 0.8 mg/kg
-1.833 h, 1681 mg, duration: 2 hr - 20 min, during exposure | 0.7 mg/kg
-1.833 h, 3907 mg, duration: 2 hr - 20 min, during exposure | 1.4 mg/kg
-1 h, 1348 mg, duration: 2 hr - 20 min, during exposure | 1.3 mg/kg
-1 h, 1681 mg, duration: 2 hr - 20 min, during exposure | 1.9 mg/kg
-1 h, 3907 mg, duration: 2 hr - 20 min, during exposure | 2.2 mg/kg
-0.5 h, 1348 mg, duration: 2 hr - 20 min, during exposure | 2.2 mg/kg
-0.5 h, 1681 mg, duration: 2 hr - 20 min, during exposure | 2.1 mg/kg
-0.5 h, 3907 mg, duration: 2 hr - 20 min, during exposure | 3.1 mg/kg
0 h, 100 ppm, duration: 6 hr, female | 4110 ng/mL
18 h, 100 ppm, duration: 6 hr, female | 2420 ng/mL
24 h, 100 ppm, duration: 6 hr, female | 5640 ng/mL
42 h, 100 ppm, duration: 6 hr, female | 2510 ng/mL
48 h, 100 ppm, duration: 6 hr, female | 5750 ng/mL
66 h, 100 ppm, duration: 6 hr, female | 3180 ng/mL
72 h, 100 ppm, duration: 6 hr, female | 9060 ng/mL
90 h, 100 ppm, duration: 6 hr, female | 5590 ng/mL
96 h, 100 ppm, duration: 6 hr, female | 9010 ng/mL

Conditions | concentration in blood [ng/mL]
human, -6 h, 100 ppm, duration: 6 hr, female, during exposure | 212

CCC1(c2ccccc2)C(=O)NCNC1=O [Primidone]
Conditions | concentration in plasma [ng/mL]
Rat [24] | 7800
Rat [25] | 35000
